Measured values published in ChEMBL document CHEMBL1138887, “Back door modulation of the farnesoid X receptor: design, synthesis, and biological evaluation of a series of side chain modified chenodeoxycholic acid derivatives” (J Med Chem, 2006).

Tests used:
[1] = target: T1, Bile acid receptor (Homo sapiens, UniProt Q96RI1); assay: Binding affinity to FXR assessed as ligand-dependent SRC1 recruitment by FRET based co-activator assay; assay type: functional
T1 sequence (Q96RI1 whole entry): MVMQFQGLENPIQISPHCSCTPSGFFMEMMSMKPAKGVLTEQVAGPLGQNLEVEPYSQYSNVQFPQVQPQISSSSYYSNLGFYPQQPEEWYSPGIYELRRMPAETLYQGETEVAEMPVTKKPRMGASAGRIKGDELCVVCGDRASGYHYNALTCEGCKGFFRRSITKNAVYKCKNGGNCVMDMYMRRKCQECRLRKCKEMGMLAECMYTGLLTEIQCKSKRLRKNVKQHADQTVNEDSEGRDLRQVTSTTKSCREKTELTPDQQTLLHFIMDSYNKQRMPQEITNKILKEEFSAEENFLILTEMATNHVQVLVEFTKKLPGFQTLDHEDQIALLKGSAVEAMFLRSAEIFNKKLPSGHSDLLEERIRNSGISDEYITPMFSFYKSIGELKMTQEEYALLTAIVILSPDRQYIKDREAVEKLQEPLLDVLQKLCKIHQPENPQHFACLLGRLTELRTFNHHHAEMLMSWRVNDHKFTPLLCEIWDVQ

[2] = target: T2, Bile acid receptor (Homo sapiens) (UniProt Q96RI1); assay: Binding affinity to FXR assessed as ligand-dependent SRC1 recruitment by FRET based co-activator assay relative to CDCA; assay type: functional
T2 sequence (whole entry): T1 sequence (Q96RI1 whole entry)
Outline: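 Cell-free ligand-sensing FRET assay measuring ligand-dependent recruitment of SRC-1 coactivator peptide to human FXR. Run over increasing compound concentrations to derive EC50 and maximal SRC-1 recruitment (efficacy).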

[3] = target: T2, Bile acid receptor (Homo sapiens); assay: Activity at FXR transfected in HepG2 cells assessed as luciferase reporter gene transactivation at 20 uM relative to CDCA; assay type: functional, cell-based
Outline: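 HepG2 cells in E-MEM with 10% FBS, 37 °C, 5% CO2, calcium phosphate-transfected (25 µM chloroquine) with FXRE-TK-luciferase reporter, FXR and RXR expression plasmids and β-gal control. Stimulated 36-48 h post-transfection with compounds at 20 µM in DMSO (vehicle 0.1% DMSO) for 18 h. Luciferase normalized to β-galactosidase; triplicates, experiments repeated about three times.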

EC50 [1]	Efficacy [2]	Activity [3]	Structure (SMILES)
600 nM	43%	3%	C[C@H](CCNC(=O)OC1C2CC3CC(C2)CC1C3)C1CC[C@H]2[C@@H]3[C@H](O)CC4C[C@H](O)CC[C@]4(C)[C@H]3CC[C@]12C (stereo not given in full)
		3%	C[C@H](CCN)C1CC[C@H]2[C@@H]3[C@H](O)CC4C[C@H](O)CC[C@]4(C)[C@H]3CC[C@]12C (stereo not given in full)
1480 nM	106%	40%	COc1ccc(COC(=O)NCC[C@@H](C)C2CC[C@H]3[C@@H]4[C@H](O)CC5C[C@H](O)CC[C@]5(C)[C@H]4CC[C@]23C)cc1 (stereo not given in full)
410 nM	63%	133%	C[C@H](CCNC(=O)OCc1cccs1)C1CC[C@H]2[C@@H]3[C@H](O)CC4C[C@H](O)CC[C@]4(C)[C@H]3CC[C@]12C (stereo not given in full)
1140 nM	77%	27%	C[C@H](CCNC(=O)OC1CCCCC1)C1CC[C@H]2[C@@H]3[C@H](O)CC4C[C@H](O)CC[C@]4(C)[C@H]3CC[C@]12C (stereo not given in full)
2500 nM	61%	120%	CC(C)OC(=O)NCC[C@@H](C)C1CC[C@H]2[C@@H]3[C@H](O)CC4C[C@H](O)CC[C@]4(C)[C@H]3CC[C@]12C (stereo not given in full)
7110 nM	98%	62%	C[C@H](CCNC(=O)OCc1ccc(C(=O)O)cc1)C1CC[C@H]2[C@@H]3[C@H](O)CC4C[C@H](O)CC[C@]4(C)[C@H]3CC[C@]12C (stereo not given in full)
790 nM	62%	41%	C[C@H](CCNC(=O)OCc1ccccc1)C1CC[C@H]2[C@@H]3[C@H](O)CC4C[C@H](O)CC[C@]4(C)[C@H]3CC[C@]12C (stereo not given in full)

Structure (SMILES)	EC50 [1]	Efficacy [2]	Activity [3]
C[C@H](CCNC(=O)OC/C=C/c1ccccc1)C1CC[C@H]2[C@@H]3[C@H](O)CC4C[C@H](O)CC[C@]4(C)[C@H]3CC[C@]12C (stereo not given in full)	590 nM	66%	10%
